The source of these data is ChEMBL document CHEMBL4219232, “Discovery of novel serine palmitoyltransferase inhibitors as cancer therapeutic agents” (Bioorg Med Chem, 2018).

One may read the bioavailability as the share of a dose that reaches the circulation, judged against a reference dose that is usually intravenous. One may read the IC50 as the midpoint of a concentration-inhibition curve. One may read the clearance as the volume of plasma or blood freed of the substance per unit of time. Read a high clearance as a high capacity for elimination. By Cmax is commonly meant the highest concentration seen after dosing. What is called Tmax is the time at which the peak concentration occurs. The AUC is the area under the concentration-time curve, a measure of exposure. The low end stands for low exposure, the high end for high exposure. The MRT is the average time that molecules of a dose stay in the body. Broadly, the inhibition in vivo is the drop in the measured response relative to a control, in per cent. As usually defined, the Papp is a coefficient for how fast a substance crosses the barrier. A high value points to ready permeation. For orientation: T/C means the result in the treated group divided by that in the control group, in per cent.

For data set [1], the system named is HCC4006. Kind of data set: Growth inhibition of human HCC4006 cells assessed as inflection point after 5 days by cell-titer-glo luminescent cell viability assay. It counts as functional. Summed up:
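HCC4006 cells were grown in RPMI with 10% FBS and penicillin/streptomycin, seeded at 250 cells/well and cultured overnight. Cells were then exposed to compound for 5 days, and the medium was replaced with CellTiter-Glo reagent for a luminescence read. The IP is the concentration at the inflection point of the dose-response curve, n = 2.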

A short description of data set [2]: Clearance in human liver microsomes in presence of NADPH. Type of data set: ADME, microsome. The note with it: read-out: CLH. Summed up:
(§1)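 Metabolic clearance was measured in human or mouse liver microsomes with NADPH, n = 2, in μL/min/mg.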
Background: Liver microsomes are a subcellular fraction often used to study metabolism.

A short description of data set [3]: Oral bioavailability in non-fasted mouse at 1 mg/kg administered as cassette dosing by LC/MS/MS analysis. It counts as ADME, organism-based. The note with it: in vivo. The method in brief:
(§2)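 Non-fasted mice received compounds as cassettes, intravenously at 0.1 mg/kg (10 compounds per cassette) or orally at 1 mg/kg (5 compounds per cassette). Blood was collected and centrifuged to plasma. Plasma was deproteinized with acetonitrile and centrifuged before analysis. Parameters are means of n = 3.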

Data set [4] can be described thus: Clearance in mouse liver microsomes in presence of NADPH. Type of data set: ADME, microsome. The note with it: read-out: CLH. The method in brief:
as §1

The nature of data set [5]: Inhibition of SPT in human HCC4006 cells assessed as reduction in ceramide content after 24 hrs in presence of C16-ceramide-d31/C14-phosphatidylcholine-d72 by LC/MS analysis. The conditions noted are these: HCC4006, 24 h.
Data set [6] can be described thus: Growth inhibition of human PL21 cells after 5 days by cell-titer-glo luminescent cell viability assay. The conditions noted are these: for IC50: Homo sapiens, PL-21, 120 h. Type of data set: functional.
Data set [7] is described as follows: Thermodynamic solubility in Japanese pharmacopoeia disintegration test solution 2 at 6.8. It counts as physicochemical. The conditions noted are these: Japanese pharmacopoeia disintegration test solution 2, pH 6.8; read-out: Therm_solubility. The method in brief:
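Thermodynamic solubility was measured in Japanese Pharmacopoeia disintegration test solution 2 at pH 6.8.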

Data set [8] can be described thus: Volume of distribution at steady state in non-fasted mouse at 0.1 mg/kg, iv administered as cassette dosing by LC/MS/MS analysis. It counts as ADME, organism-based. The note with it: in vivo, read-out: Vdss. Summed up: as §2
Data set [9] in a line: Total clearance in non-fasted mouse at 0.1 mg/kg, iv administered as cassette dosing by LC/MS/MS analysis. It counts as ADME, organism-based. The conditions noted are these: in vivo. Summed up:
as §2

Data set [10] in a line: Cmax in non-fasted mouse at 1 mg/kg, po administered as cassette dosing by LC/MS/MS analysis. It counts as ADME, organism-based. Set-up: dose 1 mg/kg, route oral. The note with it: in vivo. The method in brief: as §2
Data set [11] is described as follows: Tmax in non-fasted mouse at 1 mg/kg, po administered as cassette dosing by LC/MS/MS analysis. The conditions noted are these: in vivo. It counts as ADME, organism-based. The method in brief:
as §2

A short description of data set [12]: AUC in non-fasted mouse at 1 mg/kg, po administered as cassette dosing by LC/MS/MS analysis. Type of data set: ADME, organism-based. The conditions noted are these: in vivo. Summed up:
as §2

Data set [13] in a line: MRT in non-fasted mouse at 1 mg/kg, po administered as cassette dosing by LC/MS/MS analysis. Type of data set: ADME, organism-based. The conditions noted are these: in vivo. The method in brief:
as §2

For data set [14], the system named is Mus musculus. Kind of data set: In vivo inhibition of SPT in tumors of human HCC1806 cells xenografted in mouse assessed as reduction in 3-KDS levels at 10 mg/kg, po measured after 8 hrs post dose by LC/MS analysis relative to control. Type of data set: functional. The method in brief: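 HCC1806 breast cancer xenograft mice were dosed orally at 10 mg/kg. Tumor 3-KDS was quantified by LC/MS 8 h after dosing and compared with vehicle. Data are mean ± SD, n = 5, analysed by Dunnett's test.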
On the technique in general: A xenograft is tissue or cells of one species grown in another, often human tumour cells in immunodeficient mice.

Data set [15] in a line: Permeability of the compound from apical to basolateral side at pH 7.8 by PAMPA.
For data set [16], the target named is T1, Serine palmitoyltransferase 2 (Homo sapiens, UniProt O15270).
T1 sequence (O15270 whole entry): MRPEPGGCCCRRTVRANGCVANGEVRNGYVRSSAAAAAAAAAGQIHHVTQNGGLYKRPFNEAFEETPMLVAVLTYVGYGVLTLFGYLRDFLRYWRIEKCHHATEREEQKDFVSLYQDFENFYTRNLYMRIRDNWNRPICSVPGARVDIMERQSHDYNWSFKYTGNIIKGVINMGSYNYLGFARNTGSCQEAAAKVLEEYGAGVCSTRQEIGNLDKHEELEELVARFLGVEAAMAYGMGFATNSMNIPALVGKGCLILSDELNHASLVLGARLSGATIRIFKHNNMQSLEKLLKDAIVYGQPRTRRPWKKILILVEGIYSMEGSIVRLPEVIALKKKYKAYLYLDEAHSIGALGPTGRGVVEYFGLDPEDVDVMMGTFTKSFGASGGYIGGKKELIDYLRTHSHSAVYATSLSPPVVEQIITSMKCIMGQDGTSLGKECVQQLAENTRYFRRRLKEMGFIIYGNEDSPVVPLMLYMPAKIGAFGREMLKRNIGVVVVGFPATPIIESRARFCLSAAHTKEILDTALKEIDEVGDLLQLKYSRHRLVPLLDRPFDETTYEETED
Kind of data set: Inhibition of human SPT2 transfected in Freestyle293 cells using L-serine and palmitoyl-CoA as substrate preincubated for 60 mins followed by substrate addition measured after 15 mins by mass spectrometric analysis. It counts as cell-based.

The nature of data set [17]: Antitumor activity against human PL21 cells xenografted in mouse at 10 mg/kg, po administered every other day for 2 weeks relative to control. It counts as functional. Summed up:
(§3)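 PL-21 xenograft mice, n = 6 per group. Compound was suspended in 0.5% aqueous methylcellulose and given orally every other day for two weeks at 10 or 30 mg/kg. Tumor volume and body weight were followed. T/C is the median tumor weight of the treated group divided by that of the control group.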

Data set [18] in a line: Antitumor activity against human PL21 cells xenografted in mouse at 30 mg/kg, po administered every other day for 2 weeks relative to control. Type of data set: functional. The method in brief: as §3
Data set [19] concerns Mus musculus. Briefly: Toxicity in mouse xenografted with human PL21 cells assessed as body weight loss at 10 to 30 mg/kg, po administered every other day for 2 weeks. Type of data set: organism-based. The conditions noted are these: in vivo, 336 h. Summed up:
as §3

Values after ≈ are worked out from the molar mass of the structure shown. Some results are limits rather than exact numbers.

For the compound `COc1ccc(C(=O)N2CC[C@H](NC(=O)c3ccccc3Cl)[C@@H](c3ccccc3)C2)cc1OC`, the IP in data set [1] is on record as more than 30000 nM.
In the case of `COc1cc(C(=O)N2CCC(NC(=O)c3ccccc3OC(F)(F)F)c3c2cnn3C(C)C)cnc1OC` (racemic), the IP in data set [1] turned out to be 23 nM. Also, the microsomal CLint in data set [2] was determined as 15 µL/min/mg. The bioavailability in data set [3] amounted to 25%.
Consider `COc1ccc(C(=O)N2CC[C@H](NC(=O)c3ccccc3Cl)[C@H](c3ccccc3)C2)cc1OC`, for which the IP in [1] amounted to 3800 nM.
Consider `COc1ccc(C(=O)N2CCC(NC(=O)c3ccccc3Cl)c3c2cnn3C)cc1OC` (racemic), for which the IP in data set [1] came out at 250 nM. Besides, the microsomal CLint in [2] and in data set [4] was 6 µL/min/mg throughout. The bioavailability in data set [3] turned out to be 28%.
For the compound `Cn1nc(C(F)(F)F)cc1C(=O)N[C@@H]1CCN(C(=O)c2cc(Cl)c3nccnc3c2)C[C@@H]1c1ccccc1`, the IP in [1] amounted to 11 nM. Further, the microsomal CLint is less than 1 µL/min/mg in data set [2] and 60 µL/min/mg in data set [4]. Besides, the bioavailability in data set [3] was determined as 56%. Moreover, the half-inhibitory concentration (IC50) in data set [5] was 2.3 nM; in data set [6] it was 11 nM. For the same compound, the Imax in [6] is reported as more than 90%. Also, in [7], the solubility thermodynamic was 8 µg/mL (≈ 14.7 µM). The Vd in [8] is 0.75 L/kg. The compound also gave a clearance in [9] of 8.45 mL/min/kg. In data set [10], this compound displayed a Cmax of 282 ng/mL. Also, the Tmax in data set [11] stood at 1.2 h. Moreover, the AUC in data set [12] was 1110 ng·h/mL. In data set [13], the MRT came out at 2.7 h. Further, in [14], the inhibition in vivo at 10 mg/kg is 40%. The compound also gave a Papp in [15] of 20.3 ×10⁻⁶ cm/s.
`CCCCCCC(=O)CCCCCC/C=C/C[C@@H](O)[C@H](O)[C@@](N)(CO)C(=O)O` [MYRIOCIN]: the concentration for half-maximal inhibition (IC50) in [16] came to 0.13 nM; in data set [5], 1.5 nM; in [6], 7.8 nM. Besides, the IP in data set [1] was 2.1 nM. The Imax in data set [6] is listed as more than 90%.
`COc1ccc(C(=O)N2CCC(NC(=O)c3ccccc3Cl)c3ccc(Cl)cc32)cc1OC` (stereo not given): the IP in [1] worked out at 500 nM. Moreover, the microsomal CLint was determined as 132 µL/min/mg in [2] and 216 µL/min/mg in data set [4].
As for `COc1cc(C(=O)N2CC[C@H](NC(=O)c3ccccc3OC(F)(F)F)c3c2cnn3C(C)C)cnc1OC`, the IP in data set [1] stood at 3.9 nM. Moreover, the figures for the microsomal CLint in data set [2] and in [4] were 6 µL/min/mg and 5 µL/min/mg, respectively. The same compound came in with a bioavailability in data set [3] of 53%. Moreover, the values for the IC50 in data set [5] and in data set [6] were 2.4 nM and 4.1 nM, respectively. In [6], this compound yielded an Imax of more than 90%. Further, the solubility thermodynamic in data set [7] came to 24 µg/mL (≈ 45 µM). The Vd in [8] is 1.13 L/kg. The compound further showed a clearance in data set [9] of 15.9 mL/min/kg. In addition, the Cmax in data set [10] worked out at 309 ng/mL. In addition, the time to peak (Tmax) in data set [11] is 0.5 h. Further, the exposure (AUC) in data set [12] turned out to be 572 ng·h/mL. This compound also gave a mean residence time (MRT) in data set [13] of 1.4 h. In addition, the inhibition in vivo at 10 mg/kg in data set [14] was 40%. The T/C in [17] came out at 52%; in data set [18], 38%. In [19], the Activity result was “Non-Toxic”. This compound also registered a Papp in data set [15] of 16.7 ×10⁻⁶ cm/s.
With `COc1cc(C(=O)N2CC[C@@H](NC(=O)c3ccccc3OC(F)(F)F)c3c2cnn3C(C)C)cnc1OC`, in [1], the IP was more than 30000 nM.
In the case of `COc1ccc(C(=O)N2CC[C@@H](NC(=O)c3ccccc3Cl)[C@H](c3ccccc3)C2)cc1OC`, the IP in [1] was 570 nM.
Consider `COc1ccc(C(=O)N2CCC(Nc3ccc(Cl)cc3)c3ccc(Cl)cc32)cc1OC` (stereo not given), for which, in data set [1], the IP stood at 12000 nM.
Turning to `COc1ccc(C(=O)N2CCC(NC(=O)c3ccccc3Cl)C(c3ccccc3)C2)cc1OC` (mixture of isomers), the IP in data set [1] amounted to 41 nM.
For the compound `COc1ccc(C(=O)N2CC[C@@H](NC(=O)c3ccccc3Cl)[C@@H](c3ccccc3)C2)cc1OC`, the IP in [1] was determined as 14 nM. Further, the results for the microsomal CLint in data set [2] and in [4] were 21 µL/min/mg and 245 µL/min/mg, respectively. In [3], this compound registered a bioavailability of less than 1%.
